In ChEMBL document CHEMBL2057177, “Analogues of fenarimol are potent inhibitors of Trypanosoma cruzi and are efficacious in a murine model of Chagas disease” (J Med Chem, 2012):
In brackets after ≈: the same amount, converted by molar mass. Activity calls are given as the source filed them. The calls are words filed in the database; no cut-off is given here.

Key:
[1] = Kinetic solubility of the compound at pH 6.5 by nephelometric analysis; assay type: physicochemical; conditions: buffer, read-out: Kinetic_solubility
Trypanosoma cruzi [2] = assay: Antitrypanosomal activity against trypomastigotes of Trypanosoma cruzi Tulahuen infected immunosuppressed Swiss mouse assessed as level of parasite in blood at 20 mg/kg, po administered after 2 cycles of immunosuppression qd for 10 days; assay type: functional, organism-based; set-up: dose 20 mg/kg
Outline: (§1)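 Female Swiss mice infected ip with Tulahuén parasites; oral gavage dosing in HPMC vehicle, daily from day 8 post-infection. Dosing is followed by 10 days without compound. If blood is then parasite-free, mice receive cyclophosphamide ip 50 mg/kg/day, up to three cycles (4 days on, 3 rest). Parasitemia counted in tail-prick blood by hemocytometer.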

Trypanosoma cruzi [3] = assay: Antitrypanosomal activity against trypomastigotes of Trypanosoma cruzi Tulahuen infected in Swiss mouse model of chagas disease assessed as increase of host survival at 2 mg/kg, po administered 8 days after post infection qd for 5 days; assay type: functional, organism-based; set-up: dose 2 mg/kg
Outline: (§2)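 Female outbred Swiss mice, about 8 weeks old, infected ip with Tulahuén parasites; five mice per group. Daily dosing starts day 8 post-infection. Oral doses given by gavage in HPMC vehicle (0.5% HPMC, 0.4% Tween 80, 0.5% benzyl alcohol); ip doses in PBS with 0.4% Tween 80 and 10% PEG400. Tail-prick blood taken days 8, 9, 12, 14, 16, 19 and 27 post-infection, red cells lysed, and live trypomastigotes counted by hemocytometer. % efficacy = (vehicle mean − treated mean)/vehicle mean × 100. Survival recorded as surviving/infected-and-treated.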

[4] = Plasma concentration in Swiss mouse at 50 mg/kg, po after 8 hrs; assay type: ADME, organism-based; set-up: dose 50 mg/kg, route oral
Outline: (§3)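 Nonfasted male Swiss outbred mice (23.8–39.9 g), fed throughout. Dosed by oral gavage as solution or suspension in aqueous vehicle. Plasma assayed by LC-MS against blank-plasma standards after acetonitrile precipitation; LLOQ 0.001–0.015 μM.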

[5] = Plasma concentration in Swiss mouse at 20 mg/kg, po after 8 hrs; assay type: ADME, organism-based; set-up: dose 20 mg/kg, route oral; outline: as §3
Trypanosoma cruzi [6] = assay: Antitrypanosomal activity against trypomastigotes of Trypanosoma cruzi Tulahuen infected in Swiss mouse model of chagas disease assessed as decrease in parasite level in blood at 20 mg/kg, po administered 8 day after post infection qd for 20 days; assay type: functional; set-up: scale not given: the % may be the effect or the level left; outline: as §2
Trypanosoma cruzi [7] = assay: Antitrypanosomal activity against trypomastigotes of Trypanosoma cruzi Tulahuen infected in Swiss mouse model of chagas disease assessed as decrease in parasite level in blood at 2 mg/kg, po administered 8 days after post infection qd for 5 days; set-up: scale not given: the % may be the effect or the level left
CYP3A4/5 [8] = molecular target: T1, CYP3A4/5 (Homo sapiens, UniProt P08684+P20815); assay: Inhibition of […] in human liver microsomes at 20 uM; assay type: ADME, Microsome
Trypanosoma cruzi [9] = assay: Antitrypanosomal activity against trypomastigotes of Trypanosoma cruzi Tulahuen infected in Swiss mouse model of chagas disease assessed as level of parasite in blood at 20 mg/kg, po qd for 20 days measured after 30 day; assay type: functional, organism-based; set-up: dose 20 mg/kg; outline: as §1
[10] = Plasma concentration in Swiss mouse at 50 mg/kg, po after 1 hr; assay type: ADME, organism-based; set-up: dose 50 mg/kg, route oral; outline: as §3
[11] = Plasma concentration in Swiss mouse at 50 mg/kg, po after 24 hrs; assay type: ADME, organism-based; set-up: dose 50 mg/kg, route oral; outline: as §3
Trypanosoma cruzi [12] = assay: Antitrypanosomal activity against trypomastigotes of Trypanosoma cruzi Tulahuen infected in Swiss mouse model of chagas disease assessed as decrease in parasite level in blood at 50 mg/kg, po administered 8 days after post infection qd for 5 days; assay type: functional; set-up: scale not given: the % may be the effect or the level left; outline: as §2
Trypanosoma cruzi [13] = assay: Antitrypanosomal activity against trypomastigotes of Trypanosoma cruzi Tulahuen infected in Swiss mouse model of chagas disease assessed as decrease in parasite level in blood at 10 mg/kg, ip administered 8 days after post infection qd for 5 days; assay type: functional; set-up: scale not given: the % may be the effect or the level left; conditions: route intraperitoneal; outline: as §2
Trypanosoma cruzi [14] = assay: Antitrypanosomal activity against trypomastigotes of Trypanosoma cruzi Tulahuen infected in Swiss mouse model of chagas disease assessed as increase of host survival at 10 mg/kg, po administered 8 days after post infection qd for 5 days; assay type: functional, organism-based; set-up: dose 10 mg/kg; outline: as §2
[15] = Plasma concentration in Swiss mouse at 20 mg/kg, po after 1 hr; assay type: ADME, organism-based; set-up: dose 20 mg/kg, route oral; outline: as §3
Trypanosoma cruzi [16] = assay: Antitrypanosomal activity against trypomastigotes of Trypanosoma cruzi Tulahuen expressing the beta- galactosidase gene infected rat L6 cells after 96 hrs; assay type: functional, organism-based; conditions: L6, 96 h
Outline: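 Tulahuén trypomastigotes expressing β-galactosidase, maintained by serial passage in L6 cells. L6 cells seeded and left 24 h at 37 °C, 5% CO2, then infected at MOI 3 for 48 h. Compound exposure 96 h, benznidazole control. CPRG with 0.3% Nonidet P-40 added, absorbance at 530 nm after 4−6 h. IC50 taken from % inhibition curve; mean of at least two assays.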

Trypanosoma cruzi [17] = assay: Antitrypanosomal activity against trypomastigotes of Trypanosoma cruzi Tulahuen infected in Swiss mouse model of chagas disease assessed as increase of host survival at 100 mg/kg, ip administered 8 days after post infection qd for 5 days; assay type: functional, organism-based; set-up: dose 100 mg/kg; outline: as §2
Trypanosoma cruzi [18] = assay: Antitrypanosomal activity against trypomastigotes of Trypanosoma cruzi Tulahuen infected in Swiss mouse model of chagas disease assessed as decrease in parasite level in blood at 100 mg/kg, ip administered 8 days after post infection qd for 5 days; assay type: functional; set-up: scale not given: the % may be the effect or the level left; conditions: route intraperitoneal; outline: as §2
[19] = Elimination half life in Sprague-Dawley rat at 4.2 mg/kg, iv; assay type: ADME, organism-based; set-up: dose 4.2 mg/kg, route intravenous; conditions: in vivo, read-out: beta t1/2 (converted)
Outline: (§4)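 Overnight-fasted male Sprague–Dawley rats (272–320 g), n = 2 per route. IV dose given as a 10 min jugular infusion in aqueous solution; oral dose by gavage as aqueous suspension. Arterial blood taken via carotid cannula up to 24 h. Plasma measured by LC-MS after acetonitrile precipitation. Noncompartmental analysis. Blood clearance = plasma clearance divided by in vitro blood/plasma ratio. Bioavailability from mean dose-normalised AUC0–inf, oral versus IV.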

Trypanosoma cruzi [20] = assay: Antitrypanosomal activity against trypomastigotes of Trypanosoma cruzi Tulahuen infected in Swiss mouse model of chagas disease assessed as decrease in parasite level in blood at 100 mg/kg, po administered 8 days after post infection qd for 5 days; assay type: functional; set-up: scale not given: the % may be the effect or the level left
[21] = Apparent volume of distribution at steady state in Sprague-Dawley rat at 4.2 mg/kg, iv; assay type: ADME, organism-based; set-up: dose 4.2 mg/kg, route intravenous; conditions: in vivo, read-out: Vdss(app); outline: as §4
[22] = Plasma concentration in Swiss mouse at 100 mg/kg, po after 1 hr; assay type: ADME, organism-based; set-up: dose 100 mg/kg, route oral
Outline: (§5)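 Nonfasted male Swiss Outbred mice weighing 23.8−39.9 g, with food and water freely available, dosed by oral gavage as an aqueous solution or suspension. Plasma proteins precipitated with acetonitrile and compound quantified by LC-MS against standards made in blank mouse plasma. Lower limit of quantitation 0.001−0.015 μM.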

Trypanosoma cruzi [23] = assay: Antitrypanosomal activity against trypomastigotes of Trypanosoma cruzi Tulahuen infected in Swiss mouse model of chagas disease assessed as decrease in parasite level in blood at 20 mg/kg, po administered 8 days after post infection qd for 5 days; set-up: scale not given: the % may be the effect or the level left
CYP3A4/5 [24] = molecular target: T1, CYP3A4/5; assay: Inhibition of CYP3A4/5 in human liver microsomes; assay type: ADME, Microsome
[25] = Therapeutic index, ratio of IC50 for rat L6 cells to IC50 for trypomastigotes of Trypanosoma cruzi Tulahuen; assay type: cell-based; conditions: read-out: Ratio IC50
[26] = Blood Clearance in Sprague-Dawley rat at 4.2 mg/kg, iv; assay type: ADME, organism-based; set-up: dose 4.2 mg/kg, route intravenous; conditions: whole blood; outline: as §4
Trypanosoma cruzi [27] = assay: Antitrypanosomal activity against trypomastigotes of Trypanosoma cruzi Tulahuen infected in Swiss mouse model of chagas disease assessed as increase of host survival at 50 mg/kg, po administered 8 days after post infection qd for 5 days; assay type: functional, organism-based; set-up: dose 50 mg/kg
[28] = Oral bioavailability in Sprague-Dawley rat at 15.2 mg/kg; assay type: ADME, organism-based; conditions: in vivo; outline: as §4
L6 = assay: Cytotoxicity against rat L6 cells after 72 hrs by Alamar Blue assay; assay type: cell-based; conditions: L6, 72 h
Outline: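 L6 rat skeletal myoblasts in RPMI 1640 with 10% FBS. Exposed to compound for 72 h, seven-point serial dilutions in triplicate. Alamar Blue read at 570 and 630 nm. IC50 is the mean of at least two assays; podophyllotoxin used as control.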

[29] = Plasma concentration in Swiss mouse at 10 mg/kg, po after 1 hr; assay type: ADME, organism-based; set-up: dose 10 mg/kg, route oral; outline: as §3
Trypanosoma cruzi [30] = assay: Antitrypanosomal activity against trypomastigotes of Trypanosoma cruzi Tulahuen infected in Swiss mouse model of chagas disease assessed as increase of host survival at 20 mg/kg, po administered 8 days after post infection qd for 5 days; assay type: functional, organism-based; set-up: dose 20 mg/kg
[31] = Plasma concentration in Swiss mouse at 100 mg/kg, po after 8 hrs; assay type: ADME, organism-based; set-up: dose 100 mg/kg, route oral; outline: as §5
[32] = Plasma concentration in Swiss mouse at 10 mg/kg, po after 8 hrs; assay type: ADME, organism-based; set-up: dose 10 mg/kg, route oral; outline: as §3

In the case of `CC[C@@H]([C@H](C)O)n1ncn(-c2ccc(N3CCN(c4ccc(OC[C@@H]5CO[C@@](Cn6cncn6)(c6ccc(F)cc6F)C5)cc4)CC3)cc2)c1=O` [POSACONAZOLE], the solubility kinetic [1] is reported as 3.1 µg/mL (≈ 4.42 µM), the Activity (Trypanosoma cruzi [2]) is reported as “inactive” and the Activity (Trypanosoma cruzi [3]) is reported as “Active”. For the same compound, the concentration at 8 h [4] was 11.1 µM, the concentration at 8 h [5] was 13.6 µM and the Activity (Trypanosoma cruzi [6]) was >99%. For the same compound, the Activity (Trypanosoma cruzi [7]) was 100%, the inhibition at 20 µM (CYP3A4/5 [8]) was 98% and the Activity (Trypanosoma cruzi [9]) was “Active”. The concentration at 1 h [10] was 6.4 µM, the concentration at 24 h [11] was 3.8 µM and the Activity (Trypanosoma cruzi [12]) was 100%. The Activity (Trypanosoma cruzi [13]) was 100%, the Activity (Trypanosoma cruzi [14]) was “Active” and the concentration at 1 h [15] was 6.3 µM.
With `OC(c1ccc(Cl)cc1)(c1cncnc1)c1ccccc1Cl` (centres undefined) [FENARIMOL] the IC50 (Trypanosoma cruzi [16]) was 350 nM, the concentration at 8 h [5] was 0.08 µM and the inhibition at 20 µM (CYP3A4/5 [8]) was 66%. The Activity (Trypanosoma cruzi [17]) was “Active”, the concentration at 1 h [15] was 2.1 µM and the Activity (Trypanosoma cruzi [18]) was 80%.
With `NC(=O)c1cccc(C(O)(c2ccc(Cl)cc2)c2cccnc2)c1` (racemic) the solubility kinetic [1] was 50 µg/mL (≈ 148 µM), the half-life [19] was 6.1 h and the Activity (Trypanosoma cruzi [20]) was >95%. For the same compound, the concentration at 8 h [4] was 15.9 µM, the IC50 (Trypanosoma cruzi [16]) was 30 nM and the concentration at 8 h [5] was 1.9 µM. The Vd [21] was 3.6 L/kg, the concentration at 1 h [22] was 19.5 µM and the Activity (Trypanosoma cruzi [23]) was 0%. For the same compound, the IC50 (CYP3A4/5 [24]) was 2600 nM, the selectivity ratio [25] was > 500 and the clearance [26] was 18.9 mL/min/kg. For the same compound, the Activity (Trypanosoma cruzi [27]) was “Active”, the concentration at 1 h [10] was 13.7 µM and the bioavailability [28] was 95%. For the same compound, the concentration at 24 h [11] was 0.06 µM, the Activity (Trypanosoma cruzi [12]) was 65% and the IC50 (L6) was > 100000 nM. For the same compound, the concentration at 1 h [29] was 6.8 µM, the Activity (Trypanosoma cruzi [30]) was “Active” and the concentration at 8 h [31] was 6.5 µM. The concentration at 1 h [15] was 10.3 µM and the concentration at 8 h [32] was 0.4 µM.
